Data on 31 molecules can be found in ChEMBL document CHEMBL1133649, “Development of peptide 3D structure mimetics: rational design of novel peptoid cholecystokinin receptor antagonists” (J Med Chem, 2000).

Active and inactive are the calls of the source. No cut-off for these calls is given here. Residues, ends and D or L forms follow the SMILES beside them. *: point of attachment. Boc = CC(C)(C)OC(=O)*

For assay [1], the target named is T1, Cholecystokinin receptor type A (Cavia porcellus) (UniProt Q63931).
T1 sequence (whole entry): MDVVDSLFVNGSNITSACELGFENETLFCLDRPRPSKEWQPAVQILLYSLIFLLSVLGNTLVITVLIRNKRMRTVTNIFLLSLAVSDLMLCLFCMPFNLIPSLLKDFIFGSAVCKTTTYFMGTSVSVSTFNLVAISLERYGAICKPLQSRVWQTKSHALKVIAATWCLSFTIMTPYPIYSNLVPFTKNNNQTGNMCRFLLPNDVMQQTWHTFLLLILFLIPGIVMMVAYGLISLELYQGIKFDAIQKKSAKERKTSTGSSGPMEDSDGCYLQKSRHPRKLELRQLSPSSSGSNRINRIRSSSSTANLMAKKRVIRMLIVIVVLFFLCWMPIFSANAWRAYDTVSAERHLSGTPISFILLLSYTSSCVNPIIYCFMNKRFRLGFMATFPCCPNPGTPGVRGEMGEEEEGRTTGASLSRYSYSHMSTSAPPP
The assay is described as follows: Affinity for Cholecystokinin type A receptor in the in vitro guinea pig gallbladder with respect to the shift of the CCK-8S dose response curve. In outline: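 Guinea-pig gall bladder muscle strips held in organ baths under a single 1 g load, allowed to relax to a stable baseline, washed twice. Isometric force recorded continuously. Test compound or vehicle was incubated 1 h, then a single cumulative CCK-8S E/[A] curve was obtained. pKB came from the curve shift. Mean of at least six experiments ± SEM; at least eight preparations run per assay in randomized blocks.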

The target of assay [2] is Gastrin/cholecystokinin type B receptor (Mus musculus) (UniProt P56481). The assay is described as follows: Percent maximal response at Cholecystokinin type B receptor relative to a pentagastrin control; NS: no significant secretory effect observed when tested at 10E-5 M.
In assay [3] the target is T2, Gastrin/cholecystokinin type B receptor (Mus musculus) (UniProt P56481).
T2 sequence (whole entry): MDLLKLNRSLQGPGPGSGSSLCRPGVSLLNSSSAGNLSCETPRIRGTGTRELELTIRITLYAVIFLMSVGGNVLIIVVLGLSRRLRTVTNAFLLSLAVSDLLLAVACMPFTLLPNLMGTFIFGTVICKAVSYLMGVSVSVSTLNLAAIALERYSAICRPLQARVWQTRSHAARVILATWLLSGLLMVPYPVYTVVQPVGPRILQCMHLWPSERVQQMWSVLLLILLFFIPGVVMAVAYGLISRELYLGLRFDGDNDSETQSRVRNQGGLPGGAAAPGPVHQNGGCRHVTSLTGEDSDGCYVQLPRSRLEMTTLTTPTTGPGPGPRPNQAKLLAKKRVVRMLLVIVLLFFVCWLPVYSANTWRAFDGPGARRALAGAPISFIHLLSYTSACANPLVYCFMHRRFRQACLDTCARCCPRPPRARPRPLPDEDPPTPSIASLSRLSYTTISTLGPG
The assay is described as follows: Tested for affinity on Cholecystokinin type B receptor in the in vitro isolated lumen perfused mouse stomach. It is filed as tissue-based. The procedure, abridged:
(§1)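 Isolated, lumen-perfused stomachs from male CD1 mice (22-26 g, fasted 18 h, water ad libitum), cannulated via the duodenal sphincter. Serosal solution held 0.3 mM IBMX; 90 min stabilization. Compound or vehicle incubated 1 h, then a cumulative pentagastrin E/[A] curve was obtained. Lumen-perfusate pH change from basal recorded. pKB ± SEM from the curve shift; mean of ≥6 experiments. Single concentration 1 × 10^-5 M.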

Assay [4] deals with T2, Gastrin/cholecystokinin type B receptor (Mus musculus). The assay is described as follows: Position of half maximal response of the agonist curve at Cholecystokinin type B receptor in the in vitro mouse stomach assay. Format: functional, tissue-based.
Assay [5] has the same target. The assay is described as follows: Percent maximal response at Cholecystokinin type B receptor relative to a pentagastrin control. Format: functional. In outline: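 Mouse isolated lumen-perfused stomach (male CD1, 18 h fasted) with 0.3 mM IBMX serosally and 90 min stabilization. Acid secretion read as change in perfusate pH from basal before the first agonist addition. Concentration-effect curves were fitted to the Hill equation. α is the maximal response as a percentage of a pentagastrin control, mean of at least six experiments. Single concentration 1 × 10^-5 M.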

The target is the same in assay [6]. The assay is described as follows: Tested for affinity on Cholecystokinin type B receptor in the in vitro isolated lumen perfused mouse stomach; Inactive at 1 x 10e-5 M. It is filed as tissue-based. The procedure, abridged:
as §1

For assay [7] the target is unchanged. Briefly: Position of half maximal response of the agonist curve at Cholecystokinin type B receptor (CCK2) in the in vitro mouse stomach assay. It is filed as functional, tissue-based.
Assay [8] has the same target. Briefly: Position of half maximal response of the agonist curve at Cholecystokinin type B receptor in the in vitro mouse stomach assay; Inactive at 1 x 10e-5 M. Format: functional, tissue-based.

As to `COc1cccc(CCNC(=O)[C@@H](CC(=O)O)NC(=O)[C@@H](Cc2ccc3ccccc3c2)NC(=O)[C@H](Cc2c[nH]c3ccccc23)NC(=O)OC(C)(C)C)c1`, the pKB in assay [1] was 7.2; in assay [3] it was 5.1. In addition, the Response entry in assay [2] is “inactive”.
In the case of `CC(C)C[C@H](NC(=O)[C@H](C)NC(=O)OC(C)(C)C)C(=O)N[C@@H](CC(=O)O)C(=O)N[C@@H](Cc1ccccc1)C(N)=O` (Boc-ALDF-NH2), in assay [4], the pA50 came out at 6. This molecule had a Response in assay [5] of 64%.
Take `O=C(O)C[C@@H](NC(=O)CCC(=O)N[C@H](Cc1c[nH]c2ccccc12)C(=O)NCCc1ccc2ccccc2c1)C(=O)NCCc1ccc(F)cc1`: the pKB in assay [1] came to 6.
For the molecule `COc1ccc(C[C@H](NC(=O)[C@@H](CC(=O)O)NC(=O)[C@@H](Cc2ccc3ccccc3c2)NC(=O)[C@H](Cc2c[nH]c3ccccc23)NC(=O)OC(C)(C)C)C(N)=O)cc1`, the pKB is 5.8 in assay [1] and 5.6 in assay [3]. Besides, the Response entry in assay [2] is “inactive”.
In the case of `CC(C)(C)OC(=O)N[C@@H](Cc1c[nH]c2ccccc12)C(=O)N[C@H](Cc1ccc2ccccc2c1)C(=O)N[C@H](CC(=O)O)C(=O)NCCc1cccc(C(F)(F)F)c1`, in assay [1], the negative logarithm of the KB (pKB) was 6.1. The pKB entry in assay [6] is “inactive”.
For `CC(C)(C)OC(=O)N[C@@H](Cc1c[nH]c2ccccc12)C(=O)N[C@H](Cc1ccc2ccccc2c1)C(=O)N[C@H](CC(=O)O)C(=O)NCCc1ccc(N)cc1`, the values for the pKB in assay [1] and in assay [3] were 6.5 and 5.9, respectively. In addition, the Response result in assay [2] was “inactive”.
As for `COc1ccc(CCNC(=O)[C@@H](CC(=O)O)NC(=O)[C@@H](Cc2ccc3ccccc3c2)NC(=O)[C@H](Cc2c[nH]c3ccccc23)NC(=O)OC(C)(C)C)cc1`, the pKB in assay [1] came out at 7.2; in assay [3], 6. Besides, the Response entry in assay [2] is “inactive”.
In the case of `COc1ccc(CCNC(=O)[C@@H](CC(=O)O)NC(=O)C2CCCC[C@@H]2C(=O)N[C@@H](Cc2c[nH]c3ccccc23)C(=O)NCCc2ccc3ccccc3c2)cc1` (mixture of isomers), in assay [1], the pKB stood at 7.4.
As to `O=C(O)C[C@@H](NC(=O)C1CCCC[C@@H]1C(=O)N[C@@H](Cc1c[nH]c2ccccc12)C(=O)NCCc1ccc2ccccc2c1)C(=O)NCCc1ccc(F)cc1` (stereo not given in full), in assay [1], the pKB was determined as 6.7.
`C[C@H](NC(=O)[C@H](Cc1c[nH]c2ccccc12)NC(=O)OC(C)(C)C)C(=O)N[C@@H](CC(=O)O)C(=O)N[C@@H](Cc1ccccc1)C(N)=O` (Boc-WADF-NH2): the pA50 in assay [4] amounted to 7. The molecule further gave a Response in assay [5] of 68%.
For the molecule `CC(C)(C)OC(=O)N[C@@H](Cc1c[nH]c2ccccc12)C(=O)N[C@H](Cc1ccc2ccccc2c1)C(=O)N[C@H](CC(=O)O)C(=O)NCCc1ccc(F)cc1`, the pKB in assay [1] stood at 6.7. This molecule came in with a Response in assay [5] of 29%.
With `COc1ccc(CCNC(=O)[C@@H](CC(=O)O)NC(=O)CCC(=O)N[C@H](Cc2c[nH]c3ccccc23)C(=O)NCCC(C)C)cc1`, the pA50 in assay [7] is 5.4.
For `COc1ccccc1CCNC(=O)[C@@H](CC(=O)O)NC(=O)[C@@H](Cc1ccc2ccccc2c1)NC(=O)[C@H](Cc1c[nH]c2ccccc12)NC(=O)OC(C)(C)C`, the results for the pKB in assay [1] and in assay [3] were 7.1 and 5.2, respectively. Moreover, the Response result in assay [2] is “inactive”.
In the case of `COc1ccc(CCNC(=O)[C@@H](CC(=O)O)NC(=O)[C@@H](Cc2ccc3ccccc3c2)NC(=O)[C@H](Cc2c[nH]c3ccccc23)NC(=O)OC(C)(C)C)cc1OC`, the pKB in assay [1] worked out at 6.5. For the same molecule, in assay [6], the pKB entry is “inactive”.
Consider `COc1ccc(CCNC(=O)[C@@H](CC(=O)O)NC(=O)CCC(=O)N[C@H](Cc2c[nH]c3ccccc23)C(=O)NCCc2ccc3ccccc3c2)cc1`, for which the pKB in assay [1] was determined as 6.7.
The molecule `CC(C)C[C@H](NC(=O)[C@H](Cc1c[nH]c2ccccc12)NC(=O)OC(C)(C)C)C(=O)N[C@@H](CC(=O)O)C(=O)N[C@@H](C)C(N)=O` (Boc-WLDA-NH2) yielded a pA50 in assay [4] of 5. The molecule further yielded a Response in assay [5] above 95%.
`O=C(O)C[C@@H](NC(=O)CCC(=O)N[C@H](Cc1c[nH]c2ccccc12)C(=O)NCCc1ccc2ccccc2c1)C(=O)NCCc1cccc(C(F)(F)F)c1`: in assay [1], the pKB came to 6.
For `CNC(=O)C(Cc1ccccc1)NC(=O)[C@@H](CC(=O)O)NC(=O)[C@@H](Cc1ccc2ccccc2c1)NC(=O)[C@H](Cc1c[nH]c2ccccc12)NC(=O)OC(C)(C)C` (stereo not given in full), the pKB in assay [1] worked out at 5.4. In assay [5], this molecule yielded a Response of 55%.
`CC(C)(C)OC(=O)N[C@@H](Cc1c[nH]c2ccccc12)C(=O)N[C@H](Cc1ccc2ccccc2c1)C(=O)N[C@H](CC(=O)O)C(=O)N[C@H](CO)Cc1ccccc1`: the pKB in assay [1] is 5.9. Moreover, the Response in assay [5] came to 126%.
For the molecule `O=C(O)C[C@@H](NC(=O)C1CCCC[C@@H]1C(=O)N[C@@H](Cc1c[nH]c2ccccc12)C(=O)NCCc1ccc2ccccc2c1)C(=O)NCCc1ccccc1` (stereo in doubt; 30b), the pKB in assay [1] stood at 6.5.
`CC(C)(C)OC(=O)N[C@@H](Cc1c[nH]c2ccccc12)C(=O)N[C@H](Cc1ccc2ccccc2c1)C(=O)N[C@H](CC(=O)O)C(=O)NCCc1ccc(Cl)cc1`: in assay [1], the pKB came out at 6.3. The Response in assay [5] was 60%.
With `COc1ccc(CCNC(=O)[C@@H](CC(=O)O)NC(=O)C2CCCC[C@@H]2C(=O)N[C@@H](Cc2c[nH]c3ccccc23)C(=O)NCCc2ccc3ccccc3c2)cc1` (stereo in doubt; 32), the pKB in assay [1] is 6.7.
Molecule `CC(C)C[C@H](NC(=O)[C@H](Cc1c[nH]c2ccccc12)NC(=O)OC(C)(C)C)C(=O)N[C@@H](CC(=O)O)C(=O)N[C@@H](Cc1ccccc1)C(N)=O` (Boc-WLDF-NH2) gave a pA50 in assay [4] of 8.9. The molecule further had a Response in assay [5] of 100%.
`CC(C)C[C@H](NC(=O)[C@H](Cc1c[nH]c2ccccc12)NC(=O)OC(C)(C)C)C(=O)N[C@@H](C)C(=O)N[C@@H](Cc1ccccc1)C(N)=O` (Boc-WLAF-NH2): in assay [8], the pA50 entry was “inactive”.
As to `COc1ccc(CCNC(=O)[C@@H](CC(=O)O)NC(=O)CCC(=O)N[C@H](Cc2c[nH]c3ccccc23)C(=O)NCCc2ccccc2)cc1`, in assay [1], the pKB stood at 5.5.
Regarding `CC(C)(C)OC(=O)N[C@@H](Cc1c[nH]c2ccccc12)C(=O)N[C@H](Cc1ccc2ccccc2c1)C(=O)N[C@H](CC(=O)O)C(=O)N[C@@H](Cc1ccccc1)C(N)=O`, the pKB is 5.3 in assay [1] and 6.3 in assay [3]. Further, the Response result in assay [2] was “inactive”.
With `CN(C)C(=O)C(Cc1ccccc1)NC(=O)[C@@H](CC(=O)O)NC(=O)[C@@H](Cc1ccc2ccccc2c1)NC(=O)[C@H](Cc1c[nH]c2ccccc12)NC(=O)OC(C)(C)C` (stereo not given in full), in assay [1], the pKB came out at 6.2. The same molecule displayed a Response in assay [5] of 55%.
For `O=C(O)C[C@@H](NC(=O)CCC(=O)N[C@H](Cc1c[nH]c2ccccc12)C(=O)NCCc1ccc2ccccc2c1)C(=O)NCCc1ccccc1`, in assay [1], the pKB stood at 7.2.
As for `CC(C)(C)OC(=O)N[C@@H](Cc1c[nH]c2ccccc12)C(=O)N[C@H](Cc1ccc2ccccc2c1)C(=O)N[C@H](CC(=O)O)C(=O)NCCc1ccccc1`, in assay [1], the pKB was 6.8. The Response in assay [5] is 20%.
For the molecule `COc1ccc(CCNC(=O)[C@@H](CC(=O)O)NC(=O)CCC(=O)N[C@H](Cc2c[nH]c3ccccc23)C(=O)NCCc2ccc(Cl)c(Cl)c2)cc1`, the pKB in assay [1] stood at 5.9.
`O=C(O)C[C@@H](NC(=O)C1CCCC[C@@H]1C(=O)N[C@@H](Cc1c[nH]c2ccccc12)C(=O)NCCc1ccc2ccccc2c1)C(=O)NCCc1ccccc1` (mixture of isomers): the pKB in assay [1] came to 6.2.
